Data set [1] deals with T1, 6×His-tagged hMcl-1(172–323) (Homo sapiens, UniProt Q07820). In words: DELFIA displacement assay. The format is binding. The method, boiled down: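 6×His-tagged hMcl-1(172–323) (16 nM) in a heterogeneous DELFIA format. The test agent displaces a biotinylated BIM BH3 reference peptide. Test agent was preincubated with protein for a fixed time (2 h for the peptide series) before dose–response measurement. IC50 was taken from the dose–response curves, and the ratio line is the ratio of these IC50 values.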

Data set [2] deals with T2, hMcl-1(172–323) (Homo sapiens, UniProt Q07820). The data set can be described thus: SDS gel electrophoresis, covalent adduct formation. The format is binding. The following applies: 10 μM protein, 100 μM compound. A digest of the protocol:
(§1)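 Wild-type, His224Ala, His252Ala or Lys234Ala hMcl-1(172–323) (10 μM) was incubated with or without 100 μM test agent in 50 mM phosphate pH 7.5, 150 mM NaCl, 1% DMSO. Samples ran on 12% Bis-Tris SDS-PAGE with MOPS running buffer and protein stain. Mutants were sampled at 7 h. Wild type was also sampled over a time course, and complex formation was estimated qualitatively from the gel.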

Data set [3] addresses hMcl-1(172–323) His224Ala (Homo sapiens, UniProt Q07820, H224A). The data set can be described thus: SDS gel electrophoresis, His224Ala mutant. The format is binding. Conditions: 100 μM compound, 7 h. A digest of the protocol: as §1
Data set [4] deals with hMcl-1(172–323) Lys234Ala (Homo sapiens, UniProt Q07820, K234A). The data set can be described thus: SDS gel electrophoresis, Lys234Ala mutant. Conditions: 100 μM compound, 7 h. The format is binding. A digest of the protocol:
as §1

Data set [5] deals with hMcl-1(172–323) His252Ala (Homo sapiens, UniProt Q07820, H252A). In words: SDS gel electrophoresis, His252Ala mutant. The format is binding. The following applies: 100 μM compound, 7 h. The method, boiled down:
as §1

Data set [6] addresses T2, hMcl-1(172–323). The data set can be described thus: LC-MS analysis of covalent complex. The format is binding. The following applies: 10 μM protein, 100 μM compound, 7 h, room temperature.
For data set [7], the target named is His224Ala hMcl-1(172–323) (Homo sapiens, UniProt Q07820, H224A). In words: LC-MS analysis of covalent complex, His224Ala mutant. Format: binding. Conditions: 10 μM protein, 100 μM compound, 7 h.
In another data set the test system is 6×His-hBfl-1(1–149). The data set can be described thus: DELFIA displacement assay against hBfl-1. Conditions: same experimental conditions as the hMcl-1 DELFIA assay. Format: binding, human.
In another data set the target is hMcl-1 (Homo sapiens, UniProt Q07820). In words: Kinetic measurements with the DELFIA assay. The format is binding. The method, boiled down: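 In the DELFIA format, wells with 16 nM Mcl-1 and 1:2000 Eu–N1 anti-6×His antibody were incubated 2 h, then with test compound for 0, 2, 5, 10, 20 and 40 min. Wells were washed three times and given enhancement solution for 10 min, then Eu fluorescence was read (excitation 340, emission 615). kobs came from the slope of % inhibition versus time, plotted against concentration and fitted hyperbolically to give KI and kinact.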

Data set [8] can be described thus: Chemical stability in aqueous buffer by 1D 1H and 19F NMR. Format: physicochemical. Conditions: 100 μM in 50 mM phosphate pH 7.5, 150 mM NaCl; up to 48 h. A digest of the protocol: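 Test compound at 100 μM in 50 mM phosphate pH 7.5, 150 mM NaCl. 1D 1H spectra were collected at set time points, and 19F 1D spectra were recorded in the same buffer at various time points on a 600 MHz instrument. Stability was judged from changes in the spectra over time.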

The nature of data set [9]: Plasma stability by 1D 1H NMR. Format: in vitro ADME. Conditions: human plasma in PBS.
In data set [10] the target is T1, 6×His-tagged hMcl-1(172–323). Conditions: against hMcl-1; previously identified minimal binding peptide; cited from earlier work.

Entries after “also recorded” stand apart in the source; their conditions may differ. Read-outs that look alike come from different tables or passages of the source. Where a SMILES comes first, the peptide text is derived from it. Bridges are numbered along the chain shown (N, C = ends). [ ]: non-standard residue; d: D form. Tyr(SO2F) = N[C@@H](Cc1ccc(OS(=O)(=O)F)cc1)C(=O)O; S5 = C=CCCC[C@](C)(N)C(=O)O

T2 sequence (Q07820 172-323): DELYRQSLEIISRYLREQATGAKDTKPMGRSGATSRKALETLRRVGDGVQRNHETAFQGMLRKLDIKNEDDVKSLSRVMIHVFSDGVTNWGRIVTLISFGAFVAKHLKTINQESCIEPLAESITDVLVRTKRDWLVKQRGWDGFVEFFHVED
T1 sequence (Q07820 172-323): as above
Chain of His224Ala hMcl-1(172–323) (Q07820 172-323 H224A): as the sequence (Q07820 172-323) above, with H53A counted along it
Chain of hMcl-1(172–323) His224Ala (Q07820 172-323 H224A): as the sequence (Q07820 172-323) above, with H53A counted along it
Chain of hMcl-1(172–323) His252Ala (Q07820 172-323 H252A): as the sequence (Q07820 172-323) above, with H81A counted along it
Chain of hMcl-1 (Q07820 172-323): as the sequence (Q07820 172-323) above
Chain of hMcl-1(172–323) Lys234Ala (Q07820 172-323 K234A): as the sequence (Q07820 172-323) above, with K63A counted along it

One may read the IC50 as the midpoint of a concentration-inhibition curve. Turning to `CC[C@H](C)[C@H](NC(C)=O)C(=O)N[C@@H](C)C(=O)N[C@@H](CCC(=O)O)C(=O)N[C@@H](CCC(N)=O)C(=O)N[C@@H](CC(C)C)C(=O)N[C@@H](CCCNC(=N)N)C(=O)N[C@@H](CCCNC(=N)N)C(=O)N[C@H](C(=O)NCC(=O)N[C@@H](CC(=O)O)C(=O)N[C@@H](CCCNC(=N)N)C(=O)N[C@@H](Cc1ccc(OS(=O)(=O)F)cc1)C(N)=O)[C@@H](C)CC` [compound 6] (Ac-IAEQLRRIGDR[Tyr(SO2F)]-NH2), the IC50 in data set [1] was 8.1 nM. The “band shift (stable adduct)” value is “band shift” on hMcl-1(172–323) [2] (7 h incubation), “not with the His224Ala mutant” in [3], “band shifts” in [4] and “band shifts” in data set [5]. Also, the “covalent adduct by mass spectrometry” value on hMcl-1(172–323) [6] is reported as “forms a stable 1:1 complex”; in data set [7], “no MW increase was observed”.

What is called kinact/KI is the second-order rate constant of inactivation. As to `CC[C@H](C)[C@H](NC(C)=O)C(=O)N[C@@H](C)C(=O)N[C@@]1(C)CCC/C=C\CCC[C@@](C)(C(=O)N[C@H](C(=O)NCC(=O)N[C@@H](CC(=O)O)C(=O)N[C@@H](CCCNC(=N)N)C(=O)N[C@@H](Cc2ccc(OS(=O)(=O)F)cc2)C(N)=O)[C@@H](C)CC)NC(=O)[C@H](CCCNC(=N)N)NC(=O)[C@H](CC(C)C)NC(=O)[C@H](CCC(N)=O)NC1=O` [compound 9] (Ac-IA[S5]QLR[S5]IGDR[Tyr(SO2F)]-NH2; staple (Z) 3-7), the IC50 in [1] is 5.8 ± 0.9 nM. Moreover, the “times less active against hBfl-1(1–149) than hMcl-1” value with 6×His-hBfl-1(1–149) is approximately 160 times. Besides, at hMcl-1(172–323) [2] (qualitative from gel), the “time to approximately 50% complex formation” value is on record as approximately 1 h. In addition, on hMcl-1(172–323) [2] (qualitative from gel), the “time to complete (or nearly complete) adduct formation” value was not above 4 h. Moreover, the results for the “covalent adduct by mass spectrometry” value (on hMcl-1(172–323) [6]; in data set [7]) were “corresponding to the anticipated mass of the covalent adduct” and “could not form a covalent adduct”, respectively. Besides, the kinact/KI on hMcl-1 is 67000 ± 3e+07 M⁻¹ s⁻¹. Moreover, the “chemical stability in aqueous buffer” value in [8] is reported as “No significant spectral changes were observed; also recorded: did not observe any degradation”. Besides, the “plasma stability” value in data set [9] (8 h) is reported as “remains mostly intact”. For the same compound, the “remaining after incubation in plasma” value in [9] (24 h) was approximately 40%.

For IAEQLRRIGDRF, in data set [10], the IC50 is 250 nM.

Source of the values: PMC11613628 (Journal of Medicinal Chemistry, 2024).
